Screens as filed in PubChem.
In the library only some 11% were active in any assay of this set; here they are far more common.
Diaphorase act – counter-screen for diaphorase-based assays: diaphorase activators and chemical reducers; 190,000 tested, 0.005% active; Diaphorase/resazurin coupled assay, resorufin fluorescence, 16 min; active compounds read high; 1 = vehicle wells, 0 = NADH-free wells; AID 1229; activation factor at 20 µM;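 active = diaphorase activity raised at least twofold by the compound at 20 µM; inactive = activation factor below 2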
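System – purified diaphorase enzyme from Clostridium kluyveri · Input – enzyme 0.07 U/mL final · Also added – final NADH 0.114 mM, resazurin 0.1 mM · Measured by – fluorescence of resorufin, 544 nm excitation, 590 nm emission · Timing – 16 min enzyme reaction, ambient temperature · Measure – resorufin increase flagging diaphorase activators or reducers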
Diaph inh CS – counter-screen for diaphorase-based assays: diaphorase inhibitors and chemical oxidizers; diaphorase resazurin-to-resorufin fluorescence, NADH, 16 min; bacterial (C. kluyveri) enzyme, not human; inhibition, % at 20 µM; 190,000 tested, 0.69% active; AID 1217;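 active = primary screen inhibition at 20 µM above a set limit, cut at about 50% in these data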;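 also: plate controls were DMSO with full reaction for no effect and wells lacking NADH for full effect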
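System: Bacterial diaphorase enzyme (C. kluyveri) | Incubation: 16-min room-temperature incubation before reading | Benchmarks: No-NADH positive control and DMSO neutral control | Measured by: Resorufin fluorescence 544/590 nm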
WT yeast gro inh – growth inhibition of WT yeast, mitochondrial fusion screen. mitochondrial fusion phenotypic screen, WT strain. inhibition, % at 10 µM. 190,000 tested, 2.1% active; in the data active = inhibition above about 58%; tested in S. cerevisiae
G6PDH CS – L. mesenteroides G6PDH inhibition counter-screen. Purified L. mesenteroides G6PDH, diaphorase/resazurin coupled fluorescence, 45 min. inhibition, % at 5 µM. 200,000 tested, 0.12% active. AID 1020
L major viab – reduces viability of Leishmania major promastigotes | 200,000 tested, 9% active | resazurin fluorescence viability | inhibition, % at 10 µM;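 also: promastigotes grown with compound for 44 hours at 28 °C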
An asterisk follows results filed as active. Rule as the data show it, unless noted: active = inhibition above about 50%; inactive = the rest.

CCn1c(CNC(=O)c2cccs2)n[nH]c1=S was read as Diaphorase act 0.9, Diaph inh CS 9, WT yeast gro inh -8, G6PDH CS 8 and L major viab -6.
Screening CCn1c(/C=C/Nc2ccccc2)[n+](CC)c2cc(Cl)c(Cl)cc21 returned Diaphorase act 0.8, Diaph inh CS 19, WT yeast gro inh 41, G6PDH CS -18 and L major viab 100*.
For COc1ccc(NS(=O)(=O)c2ccc(N3CCOCC3)c(NC(=O)c3ccccc3Cl)c2)cc1 the results were Diaphorase act 1, Diaph inh CS 2, WT yeast gro inh -6, G6PDH CS 1 and L major viab 97*.
For CN(C1CCCCC1)S(=O)(=O)c1ccc(C(=O)N2CCN(c3nc4ccccc4s3)CC2)cc1 the results were Diaphorase act 0.8, Diaph inh CS 20, WT yeast gro inh -3, G6PDH CS -24 and L major viab 0.
For Cc1ccc(-c2ccc(CCC(=O)O)n2NC(=O)c2ccc([N+](=O)[O-])cc2)cc1 the results were Diaphorase act 0.9, Diaph inh CS 14, WT yeast gro inh 3, G6PDH CS 10 and L major viab -1.
`CCOc1cc2c(C#N)c(N3CCOCC3)nc(N)c2c(N)n1` gave Diaphorase act 0.4, Diaph inh CS 64*, WT yeast gro inh 12 and G6PDH CS 18.
O=C(c1cnc2n(c1=O)CCS2)N1CCN(C(c2ccccc2)c2ccc(Cl)cc2)CC1 (configuration not stated) was read as Diaphorase act 0.7, Diaph inh CS 25, WT yeast gro inh 5, G6PDH CS -2 and L major viab 58*.
O=c1c(Br)c(N2CCCC2)cnn1-c1ccccc1 was read as Diaphorase act 0.9, Diaph inh CS 6, WT yeast gro inh -4, G6PDH CS 13 and L major viab 33.
`COc1ccc(-n2c(-c3ccc(Br)cc3)c[n+]3c2CCCCC3)cc1` gave Diaphorase act 0.8, Diaph inh CS 16, WT yeast gro inh 16, G6PDH CS 3 and L major viab 100*.
Screening CCN(c1ccccc1)S(=O)(=O)c1ccc(Cl)c(C(=O)OCC(=O)c2[nH]c(C)c(C(C)=O)c2C)c1 returned Diaphorase act 0.8, Diaph inh CS 20, WT yeast gro inh -1, G6PDH CS 11 and L major viab 53*.
CN(C)CCC(=O)c1ccc2c(c1)OCO2 was read as Diaphorase act 1, Diaph inh CS 5, WT yeast gro inh 1, G6PDH CS 13 and L major viab 98*.
Screening Cc1ccc(C(=O)COC(=O)CCC(=O)Nc2cc(Cl)ccc2Cl)cc1[N+](=O)[O-] returned Diaphorase act 1.1, Diaph inh CS -7, WT yeast gro inh -6, G6PDH CS 4 and L major viab -14.
For O=C1Nc2ncccc2OC1CCO (configuration not stated) the results were Diaphorase act 1, Diaph inh CS 3, WT yeast gro inh -23, G6PDH CS 0 and L major viab 8.
CN(C)c1ccc(/C=N/NC(=S)NCc2ccccc2)cc1 was read as Diaphorase act 0.9, Diaph inh CS 10, WT yeast gro inh 70*, G6PDH CS 12 and L major viab -4.
Screening COc1ccc(OC)c(-c2csc(N3CCC(c4ccccc4)CC3)n2)c1 returned Diaphorase act 1, Diaph inh CS 3, WT yeast gro inh 3, G6PDH CS 3 and L major viab -5.
For CCOc1cc(/C=N/NC(=O)CN2CCCCC2)ccc1OCc1cccc(Cl)c1 the results were Diaphorase act 0.9, Diaph inh CS 12, WT yeast gro inh 32, G6PDH CS -14 and L major viab 97*.
Screening COc1cc(C2Nc3ccccc3C(=O)N2c2ccccc2OC)ccc1O (configuration not stated) returned Diaphorase act 1.1, Diaph inh CS -5, WT yeast gro inh -27, G6PDH CS 10 and L major viab 1.
`S=C(NC12CC3CC(CC(C3)C1)C2)N1CCCC1` gave Diaphorase act 0.9, Diaph inh CS 11, WT yeast gro inh 10, G6PDH CS 22 and L major viab 53*.
CCOC(=O)c1[nH]c(C)c(C(=O)O)c1C was read as Diaphorase act 1, Diaph inh CS 4, WT yeast gro inh 10, G6PDH CS 1 and L major viab -24.
COc1ccc(CSc2nncn2C)cc1[N+](=O)[O-] was read as Diaphorase act 1, Diaph inh CS 4, WT yeast gro inh 12, G6PDH CS 12 and L major viab 52*.
For COc1cccc(NC(=O)NCCCSC2CCCCC2)c1 the results were Diaphorase act 0.8, Diaph inh CS 19, WT yeast gro inh 1, G6PDH CS 0 and L major viab 5.
Screening NS(=O)(=O)c1ccc(CNC(=O)Cc2c(F)cccc2Cl)cc1 returned Diaphorase act 1.1, Diaph inh CS -7, WT yeast gro inh 4, G6PDH CS 5 and L major viab -1.
COCCCNC(=O)CC(NS(=O)(=O)c1ccc(Cl)cc1)c1ccc(OC)cc1 (configuration not stated) was read as Diaphorase act 0.9, Diaph inh CS 8, WT yeast gro inh -4, G6PDH CS 0 and L major viab 2.
For CC(=O)c1ccc(N(C(=O)Cn2nnc(-c3ccccc3)n2)C(C(=O)NC2CCCCC2)c2ccccn2)cc1 (configuration not stated) the results were Diaphorase act 0.8, Diaph inh CS 20, WT yeast gro inh -10, G6PDH CS 10 and L major viab 23.
Cc1cc(Nc2ccc3c(c2)OCCO3)c2ccccc2n1 was read as Diaphorase act 1, Diaph inh CS 4, WT yeast gro inh 15, G6PDH CS -1 and L major viab 95*.
Screening C#CCNc1nc(CC)nc2c1nnn2Cc1ccccc1F returned Diaphorase act 1, Diaph inh CS 2, WT yeast gro inh -12, G6PDH CS 9 and L major viab 22.
For CN(Cc1ccccc1)C(=O)CN(c1ccc(F)cc1)S(=O)(=O)c1ccc2c(c1)OCCO2 the results were Diaphorase act 0.9, Diaph inh CS 14, WT yeast gro inh 12, G6PDH CS 10 and L major viab 95*.
Screening COc1ccc(NC(=S)NCCCN2CCCC2)cc1 returned Diaphorase act 1.1, Diaph inh CS -6, WT yeast gro inh -2, G6PDH CS 0 and L major viab -4.
`C=CCn1c(SCC(=O)Nc2ccc3c(c2)CCC3)nnc1-c1cccs1` gave Diaphorase act 0.9, Diaph inh CS 13, WT yeast gro inh 70*, G6PDH CS -2 and L major viab 1.
